Experimental data taken from PMC9050788 (European Journal of Drug Metabolism and Pharmacokinetics, 2022).
“Also recorded” adds a separate entry of the source. Values belong to the compound of their own block, whether it stands above or below them.

What was measured:
[1] = Phase I DDI study of abrocitinib with fluvoxamine; type: in vivo, human
[2] = Phase I DDI study of abrocitinib with fluconazole; type: in vivo, human
[3] = Phase I DDI study of abrocitinib with rifampin; type: in vivo, human
[4] = Phase I DDI study of abrocitinib with probenecid; type: in vivo, human
Single vs multiple-dose = type: in vivo, human; conditions: for Mean (SD) plasma concentration: abrocitinib 200 mg once daily; for Contribution to the total active moiety (unbound, adjusted for relative potencies): at steady state with 200 mg QD dosing
[5] = Safety across the three phase I DDI studies; type: in vivo, human; conditions: all three studies, healthy volunteers
Method in brief: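 Safety population comprised all subjects receiving at least one dose of study medication. Adverse events were summarised descriptively.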

[6] = tested on: cytochrome P450 (CYP) 2C19; conditions: CYP2C19; data on file; cited from earlier work
CYP2C9 = conditions: data on file; cited from earlier work
CYP3A4 = conditions: data on file; cited from earlier work
CYP2B6 = conditions: data on file; cited from earlier work
[7] = cited from earlier work
[8] = after a single oral dose of abrocitinib; ref data on file; cited from earlier work
[9] = tested on: organic anion transporter 3 (OAT3); conditions: in vitro transporter profiling; ref data on file; cited from earlier work
[10] = population analyses; ref data on file; cited from earlier work
[11] = plasma protein binding; ref data on file; cited from earlier work
[12] = Abrocitinib 100 mg single dose (n = 12), fluvoxamine study
[13] = Abrocitinib 100 mg single dose + fluvoxamine 50 mg QD (n = 12)
[14] = with fluvoxamine vs abrocitinib alone, active moiety unbound
[15] = Abrocitinib 100 mg single dose (n = 12), fluconazole study
[16] = Abrocitinib 100 mg single dose + fluconazole 200 mg QD (n = 12)
[17] = with fluconazole vs abrocitinib alone, active moiety unbound
[18] = Abrocitinib 100 mg single dose (n = 12), rifampin study
[19] = Abrocitinib 200 mg single dose + Rifampin 600 mg QD (n = 12)
[20] = with rifampin vs abrocitinib alone, active moiety unbound
[21] = Abrocitinib 100 mg single dose (n = 12), probenecid study
[22] = Abrocitinib 200 mg single dose + Probenecid 1000 mg BID (n = 12)
[23] = with probenecid vs abrocitinib alone, active moiety unbound
[24] = Probenecid 1000 mg BID (n = 12)

Subjects with TRAEs [1, 12]: 3 (25.0) n (%) | Subjects with TRAEs [1, 13]: 3 (25.0) n (%) | Increase in AUCinf [1, 14]: 2.8 fold | Increase in Cmax [1, 14]: 1.8 fold | Subjects with TRAEs [2, 15]: 2 (16.7) n (%) | Subjects with TRAEs [2, 16]: 6 (50.0) n (%) | Increase in AUCinf [2, 17]: 4.8 fold | Increase in Cmax [2, 17]: 1.9 fold | Subjects with TRAEs [3, 18]: 2 (16.7) n (%) | Subjects with TRAEs [3, 19]: 4 (33.3) n (%) | Decrease in AUCinf [3, 20]: 87.6% | Decrease in Cmax [3, 20]: 79.1% | Subjects with TRAEs [4, 21]: 2 (16.7) n (%) | Subjects with TRAEs [4, 22]: 4 (33.3) n (%) | Increase in Cmax [4, 23]: 1.2 fold | Mean (SD) plasma concentration (Single vs multiple-dose; before dosing on Day 2): 9.16 (7.96) ng/mL | Mean (SD) plasma concentration (Single vs multiple-dose; before dosing on Day 3): 15.01 (21.38) ng/mL | Mean (SD) plasma concentration (Single vs multiple-dose; before dosing on Day 4): 14.95 (15.88) ng/mL | concentration at 24 h (Single vs multiple-dose; human, plasma, oral, 200 mg): 11.3 ng/mL | Time to steady-state plasma concentrations (Single vs multiple-dose; once-daily administration, achieved by Day 3 of dosing): ≤ 48 h
Structure (SMILES): CCCS(=O)(=O)N[C@H]1C[C@@H](N(C)c2ncnc3[nH]ccc23)C1 [Abrocitinib, N-{cis-3-[Methyl(7H-pyrrolo[2,3-d]pyrimidin-4-yl)amino]cyclobutyl}propane-1-sulfo namide]
Subjects with TEAEs [1, 12]: 3 (25.0) n (%) | Subjects with TEAEs [1, 13]: 6 (50.0) n (%) | Subjects with TEAEs [2, 15]: 2 (16.7) n (%) | Subjects with TEAEs [2, 16]: 7 (58.3) n (%) | Subjects with TEAEs [3, 18]: 2 (16.7) n (%) | Subjects with TEAEs [3, 19]: 4 (33.3) n (%) | Subjects with TEAEs [4, 21]: 6 (50.0) n (%) | Subjects with TEAEs [4, 22]: 5 (41.7) n (%) | Serious or severe adverse events [5]: No serious or severe adverse events | Contribution to abrocitinib metabolism [6]: 53% | Contribution to abrocitinib metabolism (CYP2C9): 30% | Contribution to abrocitinib metabolism (CYP3A4): 11% | Contribution to abrocitinib metabolism (CYP2B6): 6% | Parent drug excreted unchanged in the urine [7]: 1.0–4.4% | Share of circulating species [8]: 26% | Substrate of OAT3 [9]: not a substrate | Sex-related differences in pharmacokinetics [10]: no sex-related differences

Increase in Cmax [4, 23]: 1.4 fold | Contribution to the total active moiety (unbound, adjusted for relative potencies) (Single vs multiple-dose): ~ 10%
Structure (SMILES): CN(c1ncnc2[nH]ccc12)[C@H]1C[C@@H](NS(=O)(=O)CCCO)C1 [M1]
Fraction unbound in plasma (fu) [11]: 0.63 | Share of circulating species [8]: 11% | Substrate of OAT3 [9]: substrates; also recorded: in part a substrate

Increase in AUCinf [4, 23]: 2.2 fold | Increase in Cmax [4, 23]: 1.3 fold | Contribution to the total active moiety (unbound, adjusted for relative potencies) (Single vs multiple-dose): ~ 30%
Structure (SMILES): CC(O)CS(=O)(=O)N[C@H]1C[C@@H](N(C)c2ncnc3[nH]ccc23)C1 (stereo partly shown) [M2]
Fraction unbound in plasma (fu) [11]: 0.71 | Share of circulating species [8]: 12% | Substrate of OAT3 [9]: substrates; also recorded: in part a substrate

Subjects with TRAEs [4, 24]: 2 (16.7) n (%)
Structure (SMILES): CCCN(CCC)S(=O)(=O)c1ccc(C(=O)O)cc1 [Probenecid, reference compound]
Subjects with TEAEs [4, 24]: 2 (16.7) n (%)

Subjects with TRAEs ([3]; Rifampin 600 mg QD (n = 12)): 10 (83.3) n (%)
Structure (SMILES): CO[C@H]1/C=C/O[C@@]2(C)Oc3c(C)c(O)c4c(O)c(c(/C=N/N5CCN(C)CC5)c(O)c4c3C2=O)NC(=O)/C(C)=C\C=C\[C@H](C)[C@H](O)[C@@H](C)[C@@H](O)[C@@H](C)[C@H](OC(C)=O)[C@@H]1C [Rifampin, reference compound]
Subjects with TEAEs ([3]; Rifampin 600 mg QD (n = 12)): 10 (83.3) n (%)
